From ChEMBL document CHEMBL1159118, “The effect of backbone cyclization on PK/PD properties of bioactive peptide-peptoid hybrids: the melanocortin agonist paradigm” (Bioorg Med Chem, 2010) come the findings set out here.

Each structure is given as a SMILES string. Numbered stars: 1 amine (or outer) side, 2 acyl side, 3 side chain; on linkers, the order of the positions; unused ones are H or OH. Bridge positions count the residues as written; N and C are the ends. Square brackets hold non-standard residues; d marks the D form. Peptide text beside a SMILES is read from it. N(2-Aminoethyl)Gly = O=C(CN(CCN[*:3])[*:1])[*:2]; Adipoyl = O=C(CCCCC(=O)[*:2])[*:1]; Glutaryl = O=C(CCCC(=O)[*:2])[*:1]; Suc = O=C(CCC(=O)[*:2])[*:1]; Nphe = O=C(O)CNCc1ccccc1

The nature of data set [1]: Membrane binding affinity to synthetic dimyristoylphosphatidylcholine/polydiacetylene vesicles assessed as colorimetric response by colorimetric assay. Further details: concentration or dose not given beside the values. In outline:
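Peptide added from 0.4 mg/mL stock to vesicles (0.5 mM total lipids, 25 mM Tris-base pH 8), diluted with water; UV–vis absorbance at 640 and 500 nm; %CR = [(PB0 − PBI)/PB0] × 100, PB = Ablue/(Ablue + Ared); duplicates.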

For a further data set, the target named is Melanocortin receptor 4 (Mus musculus, UniProt P56450). Kind of data set: Agonist activity at mouse MC4R expressed in HEK293 cells by beta-galactosidase reporter gene assay. The data set is classed as functional, cell-based.
The target in a further data set is Melanocortin receptor 3 (Mus musculus, UniProt P33033). Description: Agonist activity at mouse MC3R expressed in HEK293 cells by beta-galactosidase reporter gene assay. The data set is classed as functional, cell-based. For orientation: A reporter such as luciferase makes a cellular process visible.
The target of data set [2] is Melanocyte-stimulating hormone receptor (Mus musculus, UniProt Q01727). Kind of data set: Agonist activity at mouse MC1R expressed in HEK293 cells by beta-galactosidase reporter gene assay. The data set is classed as functional, cell-based.
The target in a further data set is Melanocortin receptor 5 (Mus musculus, UniProt P41149). Description: Agonist activity at mouse MC5R expressed in HEK293 cells by beta-galactosidase reporter gene assay. The data set is classed as functional, cell-based.
The nature of data set [3]: Metabolic stability in Wistar rat brush border membrane vesicles assessed as drug degradation up to 90 mins by HPLC. It is filed as ADME, cell membranes. The note with it: read-out: Activity. In outline:
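Brush border membrane vesicles from duodenum, jejunum and upper ileum of male Wistar rats (200–250 g), Ca2+ precipitation, 13–18-fold marker-enzyme enrichment. Compound incubated with BBMVs at 37 °C for 90 min; duplicate samples at 0, 15, 30, 45, 60, 90 min, quenched 1:1 with ice-cold methanol, centrifuged, analysed by HPLC.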

Data set [4] can be described thus: (§1) Metabolic stability in rat serum assessed as drug degradation after 4 hrs. It is filed as ADME, cell-free. The note with it: read-out: Activity.
Data set [5] has as its system Serum. Description: Metabolic stability in rat serum assessed as drug remaining after 3 hrs. The data set is classed as ADME, cell-free.
The subject of the next data set is Caco-2. Kind of data set: Ratio of Papp for mannitol to Papp for drug in permeability across apical to basolateral side of human Caco-2 cells. It is filed as ADME, cell-based. (Caco-2 monolayers are a common model of the intestinal barrier.)
Data set [6] has as its target Melanocortin receptor 4 (Mus musculus) (UniProt P56450). Kind of data set: Agonist activity at mouse MC4R expressed in HEK293 cells at 100 uM by beta-galactosidase reporter gene assay relative to control. The data set is classed as functional, cell-based. In outline:
(§2)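 CRE/β-galactosidase reporter in HEK-293 cells stably expressing the mouse receptor; 6 h peptide exposure with 0.1 mM IBMX; ONPG read at OD 405 nm, normalized to protein content and forskolin (10–4 M) response; % stimulation at highest concentration tested, relative to control; ≥3 independent experiments.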

Data set [7] deals with Melanocortin receptor 3 (Mus musculus) (UniProt P33033). Description: Agonist activity at mouse MC3R expressed in HEK293 cells at 100 uM by beta-galactosidase reporter gene assay relative to control. The data set is classed as functional, cell-based. In outline:
as §2

A short description of data set [8]: (§3) Metabolic stability in rat serum assessed as drug degradation after 1 hr. The data set is classed as ADME, cell-free. To be noted: read-out: Activity. In outline: (§4)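 Incubation in rat serum, sampled at 0, 1, 2 and 5 h; degradation relative to initial concentration.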
The subject of data set [9] is Serum. The data set is described as §3. The data set is classed as ADME, cell-free. The note with it: 1 h. In outline:
as §4

Data set [10] concerns Serum. The description is as §1. It is filed as ADME, cell-free. The note with it: 4 h.

Melanocortin receptor 3, sequence (P33033 whole entry): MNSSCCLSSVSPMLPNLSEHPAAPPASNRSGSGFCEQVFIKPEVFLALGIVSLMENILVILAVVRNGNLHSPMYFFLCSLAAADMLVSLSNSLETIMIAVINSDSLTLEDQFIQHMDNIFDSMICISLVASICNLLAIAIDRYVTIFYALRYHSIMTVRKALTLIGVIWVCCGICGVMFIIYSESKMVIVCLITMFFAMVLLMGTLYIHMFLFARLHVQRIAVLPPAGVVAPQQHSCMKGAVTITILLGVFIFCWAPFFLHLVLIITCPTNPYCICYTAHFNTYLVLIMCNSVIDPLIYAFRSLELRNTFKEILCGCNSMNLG
Melanocortin receptor 5, sequence (P41149 whole entry): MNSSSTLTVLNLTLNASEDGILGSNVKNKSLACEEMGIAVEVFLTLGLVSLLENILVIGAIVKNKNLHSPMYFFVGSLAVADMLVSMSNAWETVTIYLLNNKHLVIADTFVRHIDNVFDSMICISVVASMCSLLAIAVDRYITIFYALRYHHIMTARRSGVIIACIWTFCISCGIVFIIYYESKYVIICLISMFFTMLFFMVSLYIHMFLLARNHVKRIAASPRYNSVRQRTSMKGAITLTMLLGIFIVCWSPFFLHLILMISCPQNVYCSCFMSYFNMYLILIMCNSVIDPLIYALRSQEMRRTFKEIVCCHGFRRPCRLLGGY
Melanocyte-stimulating hormone receptor, sequence (Q01727 whole entry): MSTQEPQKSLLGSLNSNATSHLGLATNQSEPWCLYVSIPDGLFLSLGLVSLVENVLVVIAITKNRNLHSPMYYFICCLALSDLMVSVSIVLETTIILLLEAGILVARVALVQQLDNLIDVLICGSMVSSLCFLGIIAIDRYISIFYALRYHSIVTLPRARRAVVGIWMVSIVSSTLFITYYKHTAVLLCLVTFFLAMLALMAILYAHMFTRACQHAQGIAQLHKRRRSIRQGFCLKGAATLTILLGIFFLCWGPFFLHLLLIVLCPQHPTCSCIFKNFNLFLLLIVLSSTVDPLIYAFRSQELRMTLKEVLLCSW
Melanocortin receptor 4, sequence (P56450 whole entry): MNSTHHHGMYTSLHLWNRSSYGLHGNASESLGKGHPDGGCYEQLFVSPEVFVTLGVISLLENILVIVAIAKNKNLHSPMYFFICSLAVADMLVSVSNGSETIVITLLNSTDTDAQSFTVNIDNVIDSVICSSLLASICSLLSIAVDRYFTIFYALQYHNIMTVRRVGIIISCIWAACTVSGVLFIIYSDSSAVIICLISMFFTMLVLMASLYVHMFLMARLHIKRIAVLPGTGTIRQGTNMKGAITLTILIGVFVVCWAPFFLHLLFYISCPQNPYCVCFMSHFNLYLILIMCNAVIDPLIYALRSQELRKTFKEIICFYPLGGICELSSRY
Melanocortin receptor 3 (Mus musculus), sequence (P33033 whole entry): as the sequence (P33033 whole entry) above
Melanocortin receptor 4 (Mus musculus), sequence (P56450 whole entry): as the sequence (P56450 whole entry) above

For the molecule `N=C(N)NCCC[C@@H]1NC(=O)CN(Cc2ccccc2)C(=O)CN(Cc2ccccc2)C(=O)CCCCC(=O)NCCN(CC(N)=O)C(=O)[C@H](Cc2c[nH]c3ccccc23)NC1=O` ([Nphe][Nphe]RW[N(2-Aminoethyl)Gly]-NH2; linker N-5 via Adipoyl), the Activity in data set [1] is less than 30%.

In the case of `N=C(N)NCCC[C@@H]1NC(=O)CN(Cc2ccccc2)C(=O)[C@H](Cc2ccccc2)NC(=O)CCCCC(=O)NCCN(CC(N)=O)C(=O)[C@H](Cc2c[nH]c3ccccc23)NC1=O` (F[Nphe]RW[N(2-Aminoethyl)Gly]-NH2; linker N-5 via Adipoyl), the Activity in data set [1] is less than 30%.

Turning to `NC(=O)CN1CCNC(=O)CCCCC(=O)N[C@@H](Cc2ccccc2)C(=O)N(Cc2ccccc2)CC(=O)N[C@@H](CCCN=C(N)N)C(=O)N[C@@H](Cc2c[nH]c3ccccc23)C1=O` (F[Nphe]RW[N(2-Aminoethyl)Gly]-NH2; linker N-5 via Adipoyl), the EC50 (commonly the concentration giving half of the maximal effect) was 3300 nM on Melanocortin receptor 4, greater than 100 nM at Melanocortin receptor 3, 1170 nM in data set [2] and 485 nM on Melanocortin receptor 5. The metabolised at 1.5 h in data set [3] is 5%.

For the molecule `N=C(N)NCCC[C@@H]1NC(=O)[C@@H](Cc2ccccc2)NC(=O)CN(Cc2ccccc2)C(=O)CCCCC(=O)NCCN(CC(N)=O)C(=O)[C@H](Cc2c[nH]c3ccccc23)NC1=O`, the EC50 on Melanocortin receptor 4 was 49 nM; at Melanocortin receptor 3, 7170 nM; in data set [2], 120 nM; at Melanocortin receptor 5, 8.1 nM. Besides, the metabolised at 4 h in data set [4] is greater than 40%. Moreover, the Activity in data set [1] came out at 90%. For the same molecule, the metabolised at 1.5 h in data set [3] came out at 5%.

As for `N=C(N)NCCC[C@@H]1NC(=O)CN(Cc2ccccc2)C(=O)CN(Cc2ccccc2)C(=O)CCCC(=O)NCCN(CC(N)=O)C(=O)[C@H](Cc2c[nH]c3ccccc23)NC1=O` ([Nphe][Nphe]RW[N(2-Aminoethyl)Gly]-NH2; linker N-5 via Glutaryl), the Activity in data set [1] was less than 30%.

As for `CC(=O)NCC(=O)N[C@@H](Cc1ccccc1)C(=O)N(CC(=O)N[C@@H](CCCNC(=N)N)C(=O)N[C@@H](Cc1c[nH]c2ccccc12)C(=O)NCC(N)=O)Cc1ccccc1` (HELM PEPTIDE1{[ac].G.F.[O=C(CN(Cc1ccccc1)[*:1])[*:2]].R.W.G.[am]}$$$$V2.0), the EC50 is 8.8 nM at Melanocortin receptor 4, greater than 100 nM at Melanocortin receptor 3, 220 nM in [2] and 16.2 nM at Melanocortin receptor 5. Further, the Stability result in the data set on Serum [5] is on record as “Unstable”. Also, in [1], the Activity was less than 30%. Besides, the metabolised at 1.5 h in [3] turned out to be 20%.

For the molecule `NC(=O)CN1CCNC(=O)CCCC(=O)N(Cc2ccccc2)CC(=O)N(Cc2ccccc2)CC(=O)N[C@@H](CCCN=C(N)N)C(=O)N[C@@H](Cc2c[nH]c3ccccc23)C1=O` ([Nphe][Nphe]RW[N(2-Aminoethyl)Gly]-NH2; linker N-5 via Glutaryl), the EC50 on Melanocortin receptor 4 is 2250 nM; on Melanocortin receptor 3, greater than 100 nM; in data set [2], 1680 nM; at Melanocortin receptor 5 it was 350 nM. The Ratio in the data set on Caco-2 was found to be 3. Besides, in data set [3], the metabolised at 1.5 h was 5%.

`N=C(N)NCCC[C@@H]1NC(=O)CN(Cc2ccccc2)C(=O)[C@H](Cc2ccccc2)NC(=O)CCCC(=O)NCCN(CC(N)=O)C(=O)[C@H](Cc2c[nH]c3ccccc23)NC1=O` (F[Nphe]RW[N(2-Aminoethyl)Gly]-NH2; linker N-5 via Glutaryl): the Activity in [6] was 25%; in data set [1] it was less than 30%.

In the case of `CC(=O)NCC(=O)N(CC(=O)N(CC(=O)N[C@@H](CCCNC(=N)N)C(=O)N[C@@H](Cc1c[nH]c2ccccc12)C(=O)NCC(N)=O)Cc1ccccc1)Cc1ccccc1` (HELM PEPTIDE1{[ac].G.[O=C(CN(Cc1ccccc1)[*:1])[*:2]].[O=C(CN(Cc1ccccc1)[*:1])[*:2]].R.W.G.[am]}$$$$V2.0), the results for the EC50 (at Melanocortin receptor 4; in data set [2]; on Melanocortin receptor 5) were 10.5 nM, 240 nM and 8.1 nM, respectively. Besides, the Stability result in the data set on Serum [5] is listed as “Unstable”. The Activity in [7] was 40%; in data set [1], less than 30%. Further, the metabolised at 1.5 h in data set [3] was determined as 20%.

For the molecule `NC(=O)CN1CCNC(=O)CCC(=O)N[C@@H](Cc2ccccc2)C(=O)N(Cc2ccccc2)CC(=O)N[C@@H](CCCN=C(N)N)C(=O)N[C@@H](Cc2c[nH]c3ccccc23)C1=O` (F[Nphe]RW[N(2-Aminoethyl)Gly]-NH2; linker N-5 via Suc), the EC50 is 3830 nM on Melanocortin receptor 4, greater than 100 nM at Melanocortin receptor 3, 2810 nM in data set [2] and 3960 nM on Melanocortin receptor 5. For the same molecule, the metabolised at 1.5 h in data set [3] amounted to 5%.

Consider `CC(=O)NCC(=O)N(CC(=O)N[C@H](Cc1ccccc1)C(=O)N[C@@H](CCCNC(=N)N)C(=O)N[C@@H](Cc1c[nH]c2ccccc12)C(=O)NCC(N)=O)Cc1ccccc1`, for which the EC50 at Melanocortin receptor 4 was 9820 nM; at Melanocortin receptor 3, greater than 100 nM; in data set [2] it was 11800 nM; on Melanocortin receptor 5, 3430 nM. Moreover, the metabolised at 1 h in data set [8] was determined as 50%. The Activity in data set [1] amounted to 31%. For the same molecule, the metabolised at 1.5 h in data set [3] was determined as 20%.

Regarding `N=C(N)NCCC[C@@H]1NC(=O)CN(Cc2ccccc2)C(=O)[C@H](Cc2ccccc2)NC(=O)CCC(=O)NCCN(CC(N)=O)C(=O)[C@H](Cc2c[nH]c3ccccc23)NC1=O` (F[Nphe]RW[N(2-Aminoethyl)Gly]-NH2; linker N-5 via Suc), in data set [1], the Activity was less than 30%.

For the molecule `N=C(N)NCCC[C@@H]1NC(=O)CN(Cc2ccccc2)C(=O)CN(Cc2ccccc2)C(=O)CCC(=O)NCCN(CC(N)=O)C(=O)[C@H](Cc2c[nH]c3ccccc23)NC1=O` ([Nphe][Nphe]RW[N(2-Aminoethyl)Gly]-NH2; linker N-5 via Suc), the EC50 on Melanocortin receptor 4 is 1960 nM; at Melanocortin receptor 3, greater than 100 nM; in data set [2] it was 620 nM; at Melanocortin receptor 5, 2950 nM. Also, in [1], the Activity was less than 30%. Moreover, the metabolised at 1.5 h in data set [3] was found to be 5%.

Turning to `N=C(N)NCCC[C@@H]1NC(=O)[C@@H](Cc2ccccc2)NC(=O)CN(Cc2ccccc2)C(=O)CCC(=O)NCCN(CC(N)=O)C(=O)[C@H](Cc2c[nH]c3ccccc23)NC1=O`, the EC50 was 1370 nM at Melanocortin receptor 4, greater than 100 nM on Melanocortin receptor 3, 380 nM in data set [2] and 1650 nM at Melanocortin receptor 5. Besides, the Stability entry with Serum [9] and with Serum [5] was “Stable” throughout. Besides, the figures for the Activity entry (with Serum [10]; in data set [1]) were “Stable” and less than 30%, respectively. The metabolised at 1.5 h in [3] was found to be 5%.

For `NC(=O)CN1CCNC(=O)CCCCC(=O)N(Cc2ccccc2)CC(=O)N(Cc2ccccc2)CC(=O)N[C@@H](CCCN=C(N)N)C(=O)N[C@@H](Cc2c[nH]c3ccccc23)C1=O` ([Nphe][Nphe]RW[N(2-Aminoethyl)Gly]-NH2; linker N-5 via Adipoyl), the half-maximal effective concentration (EC50) was 1700 nM at Melanocortin receptor 4, greater than 100 nM at Melanocortin receptor 3, 990 nM in data set [2] and 320 nM at Melanocortin receptor 5. In addition, in data set [3], the metabolised at 1.5 h came to 5%.

As to `NC(=O)CN1CCNC(=O)CCCC(=O)N[C@@H](Cc2ccccc2)C(=O)N(Cc2ccccc2)CC(=O)N[C@@H](CCCN=C(N)N)C(=O)N[C@@H](Cc2c[nH]c3ccccc23)C1=O` (F[Nphe]RW[N(2-Aminoethyl)Gly]-NH2; linker N-5 via Glutaryl), the values for the 50% effective concentration (EC50) (on Melanocortin receptor 3; in [2]; at Melanocortin receptor 5) were greater than 100 nM, 1000 nM and 2320 nM, respectively. For the same molecule, in data set [3], the metabolised at 1.5 h worked out at 5%.

For the molecule `NC(=O)[C@H](Cc1c[nH]c2ccccc12)NC(=O)[C@H](CCCN=C(N)N)NC(=O)[C@@H](Cc1ccccc1)NC(=O)[C@@H](N)Cc1ccccc1`, the EC50 at Melanocortin receptor 4 came out at 70.6 nM; at Melanocortin receptor 3 it was 11900 nM; in [2], 503 nM; at Melanocortin receptor 5 it was 143 nM.

In the case of `N=C(N)NCCC[C@@H]1NC(=O)[C@@H](Cc2ccccc2)NC(=O)CN(Cc2ccccc2)C(=O)CCCC(=O)NCCN(CC(N)=O)C(=O)[C@H](Cc2c[nH]c3ccccc23)NC1=O`, the EC50 at Melanocortin receptor 4 was 640 nM; at Melanocortin receptor 3 it was greater than 100 nM; in data set [2], 220 nM; at Melanocortin receptor 5 it was 310 nM. In addition, the Ratio in the data set on Caco-2 was 3. For the same molecule, the metabolised at 4 h in data set [4] is greater than 40%. In data set [1], the Activity came out at 89%. Moreover, the metabolised at 1.5 h in data set [3] amounted to 5%.
